Source: ChEMBL document CHEMBL1156948, “Statistical molecular design of a focused salicylidene acylhydrazide library and multivariate QSAR of inhibition of type III secretion in the Gram-negative bacterium Yersinia” (Bioorg Med Chem, 2010)
The source made the active and inactive calls.

Columns and labels:
[1] = test system: Yersinia pseudotuberculosis YPIII; experiment: Inhibition of T3S in Yersinia pseudotuberculosis YPIII expressing yopE-luxAB at 3.13 uM after 3 hrs by luciferase reporter gene assay
Procedure, shortened: (§1)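 Strain YPIII pIB102 (yopE-luxAB) grown overnight at room temperature in BHI with 5 mM EGTA and 20 mM MgCl2 (calcium depletion), adjusted to OD600 0.088–0.095. Compound added from DMSO at 1.56–200 µM final (eight concentrations). Shaken 1 h at room temperature, then 2 h at 37 °C. Decanal added and light emission read immediately. Triplicates, repeated at least three times.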

[2] = test system: Yersinia pseudotuberculosis YPIII; experiment: Inhibition of T3S in Yersinia pseudotuberculosis YPIII expressing yopE-luxAB at 100 uM after 3 hrs by luciferase reporter gene assay; procedure, shortened: as §1
[3] = test system: Yersinia pseudotuberculosis; experiment: Antibacterial activity against Yersinia pseudotuberculosis expressing pIB102 at 50 uM after 23 hrs by broth dilution assay; assay type: functional, organism-based
Procedure, shortened: (§2)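 Wild-type pIB102 grown overnight in LB at room temperature, diluted to OD600 = 0.1 in LB with 2.5 mM CaCl2. Compound added from DMSO stock to final 50 and 100 µM. Incubated at 37 °C with absorbance at 595 nm read over 23 h.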

[4] = target: Tyrosine-protein phosphatase YopH (Yersinia pseudotuberculosis serotype I (strain IP32953)) (UniProt P08538); experiment: Inhibition of YopH in Yersinia pseudotuberculosis YPIII expressing yopE-luxAB treated 3 hrs before substrate addition measured after 15 mins by microplate reader
Procedure, shortened: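 Same calcium-depleted YPIII pIB102 cultures and compound exposure (1 h room temperature, then 2 h 37 °C). An aliquot of the bacterial suspension was mixed with 25 mM p-nitrophenyl phosphate, 40 mM MES pH 5.0, 1.6 mM DTT. Incubated 15 min at 37 °C, quenched with 1 M NaOH, absorbance read at 405 nm. Triplicates, repeated at least three times.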

Escherichia coli [5] = experiment: Antibacterial activity against Escherichia coli DH5[alpha] at 50 uM after 23 hrs by broth dilution assay; assay type: functional, organism-based
Procedure, shortened: (§3)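 Overnight LB culture of E. coli DH5α grown at 37 °C, diluted to OD600 0.1 in LB with 2.5 mM CaCl2; compound added from DMSO stock to final 50 or 100 µM. Incubated at 37 °C with absorbance at 595 nm followed over 23 h.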

[6] = test system: Yersinia pseudotuberculosis; experiment: Antibacterial activity against Yersinia pseudotuberculosis expressing pIB102 infected in mouse J774 cells assessed as inhibition of bacteria-induced cell death at 50 uM after 14 hrs using calcein AM staining by fluorescence microscopy; assay type: functional, organism-based
Procedure, shortened: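 J774A macrophages (4 × 10^4 cells/well) grown 24 h in DMEM/10% FCS/gentamicin. Wild-type pIB102 grown in LB plus kanamycin overnight at room temperature, diluted 1/10 in DMEM, shaken 1 h at room temperature then 2 h at 37 °C. Added at OD600 = 0.002 with compound (25, 50, 100 µM final; DMSO <0.5%). Incubated 14 h, 37 °C, 5% CO2. CalceinAM 40 min, fluorescence 485/535 nm; uninfected cells = 100% viability.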

[7] = test system: Yersinia pseudotuberculosis; experiment: Antibacterial activity against Yersinia pseudotuberculosis expressing pIB102 at 100 uM after 23 hrs by broth dilution assay; assay type: functional, organism-based; procedure, shortened: as §2
Escherichia coli [8] = experiment: Antibacterial activity against Enterotoxigenic Escherichia coli infected in mouse J774 cells assessed as inhibition of bacteria-induced cell death at 25 to 100 uM after 14 hrs using calcein AM staining by fluorescence microscopy; assay type: functional, organism-based
Procedure, shortened: (§4)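 J774A macrophages (4×10⁴/well, DMEM with 10% FCS, gentamicin 3 µg/mL, 24 h at 37 °C, 5% CO2) washed with PBS, then given fresh DMEM with compound plus bacteria (OD600 0.002), final 25, 50, 100 µM, DMSO below 0.5%. ETEC grown overnight in LB at 37 °C, diluted and grown 3 h. 14 h at 37 °C, 5% CO2; CalceinAM 40 min, fluorescence 485/535 nm, confirmed by microscopy; uninfected cells = 100% viability; gentamicin 5 µg/mL rescue control.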

[9] = test system: Yersinia pseudotuberculosis YPIII; experiment: Inhibition of T3S in Yersinia pseudotuberculosis YPIII expressing yopE-luxAB at 200 uM after 3 hrs by luciferase reporter gene assay; procedure, shortened: as §1
J774 = experiment: Cytotoxicity against mouse J774 cells at 25 to 100 uM after 14 hrs using calcein AM staining by fluorescence microscopy; assay type: cell-based; conditions: j774, 14 h; procedure, shortened: as §4
Escherichia coli [10] = experiment: Antibacterial activity against Escherichia coli DH5[alpha] at 100 uM after 23 hrs by broth dilution assay; assay type: functional, organism-based; procedure, shortened: as §3
[11] = test system: Yersinia pseudotuberculosis YPIII; experiment: Inhibition of T3S in Yersinia pseudotuberculosis YPIII expressing yopE-luxAB at 6.25 uM after 3 hrs by luciferase reporter gene assay; procedure, shortened: as §1
[12] = test system: Yersinia pseudotuberculosis YPIII; experiment: Inhibition of T3S in Yersinia pseudotuberculosis YPIII expressing yopE-luxAB at 50 uM after 3 hrs by luciferase reporter gene assay; procedure, shortened: as §1
[13] = test system: Yersinia pseudotuberculosis YPIII; experiment: Inhibition of T3S in Yersinia pseudotuberculosis YPIII expressing yopE-luxAB at 25 uM after 3 hrs by luciferase reporter gene assay; procedure, shortened: as §1
[14] = test system: Yersinia pseudotuberculosis YPIII; experiment: Inhibition of T3S in Yersinia pseudotuberculosis YPIII expressing yopE-luxAB at 12.5 uM after 3 hrs by luciferase reporter gene assay; procedure, shortened: as §1
[15] = Aqueous solubility at 200 uM; assay type: physicochemical; conditions: buffer
[16] = test system: Yersinia pseudotuberculosis YPIII; experiment: Inhibition of T3S in Yersinia pseudotuberculosis YPIII expressing yopE-luxAB at 1.56 uM after 3 hrs by luciferase reporter gene assay; procedure, shortened: as §1

Sequence of Tyrosine-protein phosphatase YopH (Yersinia pseudotuberculosis serotype I (strain IP32953)) (P08538 whole entry): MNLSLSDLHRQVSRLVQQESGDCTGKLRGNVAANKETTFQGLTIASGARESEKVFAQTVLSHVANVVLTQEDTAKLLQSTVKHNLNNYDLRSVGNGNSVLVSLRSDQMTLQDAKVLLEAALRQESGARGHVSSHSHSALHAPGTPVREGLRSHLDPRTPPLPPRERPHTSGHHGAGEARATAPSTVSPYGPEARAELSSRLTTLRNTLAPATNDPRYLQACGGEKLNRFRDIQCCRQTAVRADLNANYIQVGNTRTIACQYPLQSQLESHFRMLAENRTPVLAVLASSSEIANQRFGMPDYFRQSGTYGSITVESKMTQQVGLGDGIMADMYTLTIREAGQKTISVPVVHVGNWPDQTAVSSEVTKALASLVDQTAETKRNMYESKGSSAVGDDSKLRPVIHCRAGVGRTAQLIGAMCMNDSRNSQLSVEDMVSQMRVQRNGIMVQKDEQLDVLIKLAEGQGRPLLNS

Structure (SMILES)	inhibition [1] [%]	inhibition [2] [%]	Activity [3]	inhibition [4]	Activity (Escherichia coli [5])	inhibition [6]	Activity [7]	inhibition (Escherichia coli [8])	inhibition [9] [%]	Activity (J774)	Activity (Escherichia coli [10])	inhibition [11] [%]	inhibition [12] [%]	inhibition [13] [%]	inhibition [14] [%]	solubility [15]	inhibition [16] [%]
O=C(COc1ccc([N+](=O)[O-])cc1)N/N=C/c1cccc(F)c1O	-5	95	inactive	Active	inactive	Active	inactive	inactive	97	Non-toxic	inactive	6	84	25	4	–	–
COc1ccc(Br)c(/C=N/NC(=O)c2snnc2C)c1O	14	71	inactive	–	inactive	–	inactive	–	–	–	inactive	19	60	34	21	Insoluble	-5
O=C(N/N=C/c1cc(I)cc(I)c1O)c1cc(Cl)cc(Cl)c1	12	21	inactive	inactive	inactive	–	inactive	–	–	–	inactive	15	26	23	17	Insoluble	0
COc1cccc(C(=O)N/N=C/c2cccc(F)c2O)c1	7	58	inactive	–	inactive	Active	inactive	inactive	74	Non-toxic	inactive	9	45	17	11	–	-2
CC(C)(C)c1cc(/C=N/NC(=O)c2cccc(C(F)(F)F)c2)c(O)c(C(C)(C)C)c1	-10	11	inactive	–	inactive	inactive	inactive	inactive	2	Non-toxic	inactive	3	9	6	7	–	–
O=C(CCc1ccc(F)cc1)N/N=C/c1cc(F)cc(Cl)c1O	2	90	inactive	–	inactive	inactive	inactive	inactive	94	Non-toxic	inactive	-1	63	15	10	–	-6
